Test results: publication PMC4479701 (mBio, 2015)
≈ marks a conversion by molar mass, not a printed value. Where “and” joins values, the source holds several entries; their conditions need not be identical. Equal entries are not always repeated. Where two headings read alike, the source gives them in different places.

Key:
Candida glabrata = assay: In vitro susceptibility testing; format: cell-based; details: FTL strains (10)
Outline: (§1)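 Inoculum prepared per CLSI M27-A3. Plates incubated at 37°C with 5% CO2 for 24 to 96 h. MIC was the lowest concentration inhibiting 50% of growth versus the drug-free control. Minimum fungicidal concentration was also measured: serial dilutions from wells were plated on YPD agar, and MFC was the lowest concentration yielding three or fewer colonies (99% of inoculum killed).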

[1] = test system: various Cryptococcus species; assay: MIC; format: cell-based
Outline: as §1

C. neoformans = assay: NBD C6-ceramide staining; format: cell-based; details: 4 µg/ml; microscopy and FACS
Outline: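 C. neoformans cells, untreated or treated with 4 µg/ml test compound, were fixed in 4% paraformaldehyde in PBS and washed. They were stained with NBD C6-ceramide for 16 h at 4°C, then incubated with 1% BSA at 4°C for 1 h to strip excess dye.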

C. neoformans cells = assay: In vitro passages, development of resistance; format: cell-based; details: 15 days of in vitro passages (120 generations), 10^6 cells/ml; data not shown
C. albicans = assay: Yeast-to-hypha differentiation; format: cell-based; details: 4 µg/ml
Outline: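 C. albicans yeast and hyphal forms were counted after exposure to test compound and compared with drug-free controls. Twenty random fields, about 120 cells, were scored.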

Cryptococcus neoformans = assay: In vitro susceptibility testing; format: cell-based
Candida spp. = assay: In vitro susceptibility; format: cell-based; details: most Candida spp. examined
Outline: as §1

[2] = test system: S. cerevisiae deletion mutants; format: cell-based, Saccharomyces cerevisiae
Aspergillus fumigatus = assay: In vitro susceptibility testing; format: cell-based
Outline: as §1

[3] = test system: sphingolipids of C. neoformans; assay: Sphingolipid profiling by TLC and LC-MS; format: cell-based
Histoplasma capsulatum = format: cell-based
Coccidioides spp. = format: cell-based
Pneumocystis murina = assay: In vitro testing against Pneumocystis, inhibition of ATP; format: cell-based; details: read-out: IC50 (percentage inhibition of ATP)
Candida albicans = assay: In vitro susceptibility testing; format: cell-based
Outline: as §1

[4] = test system: GlcCer synthesis in C. neoformans; assay: In vivo labeling with [3H]palmitate, TLC of GlcCer; format: cell-based; details: [3H]palmitate labeling
[5] = test system: GlcCer synthesis in C. albicans cells; assay: GlcCer synthesis in C. albicans; format: cell-based; details: in vitro treatment; data not shown
[6] = test system: GlcCer synthesis in J774.16 cells; assay: Labeling of mammalian cells with [3H]palmitate, TLC of GlcCer; format: cell-based, murine; details: [3H]palmitate labeling, 6 h
Outline: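 J774.16 macrophages (5 × 10^6 cells/ml) adhered for 14 h in six-well plates. They were exposed for 4 h to test compound at the concentrations used for the fungal labeling, then given 30 µCi/ml [3H]palmitic acid for a further 2 h.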

Cryptococcus gattii = assay: In vitro susceptibility testing; format: cell-based
Outline: as §1

[7] = test system: S. cerevisiae RYO0622 strain; assay: IC100 prescreening; format: cell-based, Saccharomyces cerevisiae; details: solid SC medium, 2 days, 30°C
Outline: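 S. cerevisiae RYO0622 cells (20 µl at OD600 10−4) spotted on solid SC medium alone, with DMSO, or with test compound at 67, 133, 266, 533 and 1,066 µg/ml in a 48-well plate. Incubation 2 days at 30°C in the dark. IC100 taken as the concentration giving 100% growth inhibition.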

[8] = TLC, confirmed by mass spectrometry

SMILES: Cc1ccccc1C(=O)NN=Cc1ccc(O)c(Br)c1 [BHBM, N′-(3-bromo-4-hydroxybenzylidene)-2-methylbenzohydrazide]
- MIC range (Candida glabrata): 0.125−2 µg/ml
- MIC [1]: 0.25 to 8 µg/mL (≈ 0.75 to 24 µM)
- NBD C6-ceramide staining (C. neoformans): substantial accumulation
- development of resistance (C. neoformans cells): did not develop resistance
- yeast-to-hypha differentiation (C. albicans): significantly reduced
- MIC range (Cryptococcus neoformans): 0.5−2 µg/ml and 1−2 µg/ml
- MIC range (Cryptococcus neoformans; FTL strains (13)): 0.25−8 µg/ml
- in vitro susceptibility (Candida spp.): resistant
- resistance of Δsla2 mutant [2]: not resistant
- growth of Δapl5, Δcos111, Δmkk1, Δste2 mutants compared with parent strain ([2]; BHBM in the range of 11 to 92 µg/ml, 24 h, 30°C): increased resistance
- MIC range (Aspergillus fumigatus; FTL strains (3)): >16 µg/mL
- MIC range (Aspergillus fumigatus; MDPL strain (1)): 8 µg/mL (≈ 24 µM)
- levels of C18 hydroxyceramide and its desaturated and methylated forms ([3]; LC-MS, D0 data not shown): decreased
- GlcCer levels [3, 8]: decrease
- dihydroceramide, sphingosine, and sphingosine-1-phosphate [3, 8]: increased
- MIC range (Histoplasma capsulatum): 0.125−1 µg/ml
- MIC range (Coccidioides spp.): 8 to 16 µg/mL
- IC50 (Pneumocystis murina; 24 h): 1.02 µg/mL (≈ 3.06 µM)
- IC50 (Pneumocystis murina; 48 h): < 0.01 µg/mL
- IC50 (Pneumocystis murina; 72 h): < 0.01 µg/mL
- IC50 (Pneumocystis murina; 96 h): 2.02 µg/mL (≈ 6.06 µM)
- MIC range (Candida albicans; FTL strains (3)): >32 µg/mL
- MIC range (Candida albicans; MDPL strains (5)): >32 µg/mL
- synthesis of GlcCer [4]: significantly inhibited
- GlcCer synthesis [5]: inhibited GlcCer synthesis in a dose-dependent manner
- synthesis of mammalian GlcCer or other sphingolipids [6]: no significant changes
- MIC range (Cryptococcus gattii; FTL strains (10)): 0.5−2 µg/ml
- MIC range (Cryptococcus gattii; MDPL strains (3)): 0.5−1 µg/ml
- 100% inhibitory concentration (IC100) [7]: 133 µg/mL
